Calls of active or inactive are those of the source. The rule behind the calls is not given here.
How the values were obtained:
MDA-MB-231 [1] = assay: Anti-migratory activity against human MDA-MB-231 cells assessed as reduction in wound closure at 2 uM up to 24 hrs by wound-healing assay; format: functional, cell-based
Procedure, shortened: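 MDA-MB-231 monolayer was scratched to make a wound gap. Cells were treated alongside a DMSO vehicle control, and migration into the gap was imaged at 24 h.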

MDA-MB-231 [2] = assay: Inhibition of mammosphere formation in human MDA-MB-231 cells assessed as ratio of C-Myc to beta actin level at 5 uM by Western blot analysis (Rvb= 1); format: functional
Procedure, shortened: (§1)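 Post-treatment cell lysates were probed by Western blot for CSC markers, with β-actin as the loading control. Band densitometry was normalized to DMSO-treated samples.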

MDA-MB-231 [3] = assay: Induction of apoptosis in human MDA-MB-231 cells assessed as ratio of cleaved caspase-9 to beta-actin level at 5 uM by western blot analysis (reference value: 1); format: functional
MDA-MB-231 [4] = assay: Effect on epithelial-mesenchymal transition in human MDA-MB-231 cells assessed as ratio of vimentin to beta-actin level at 5 uM by Western blot analysis (reference value: 1); format: functional
MCF-10A [5] = assay: Induction of apoptosis in human MCF10A cells assessed as ratio of cleaved caspase-3 to beta-actin level at 5 uM by western blot analysis (reference value: 1); format: cell-based
MCF-10A [6] = assay: Cytotoxicity against human MCF10A cells assessed as reduction in cell viability by MTT assay; format: cell-based
BT-549 [7] = assay: Induction of apoptosis in human BT549 cells assessed as ratio of cleaved caspase-3 to beta-actin level at 5 uM by western blot analysis (reference value: 1); format: functional
MDA-MB-231 [8] = assay: Inhibition of colony formation in human MDA-MB-231 cells at 2 uM supplemented with fresh medium containing compound every 3 days for 10 days by microscopic method based soft agar colony formation assay relative to control; format: functional
MDA-MB-231 [9] = assay: Cytotoxicity against human MDA-MB-231 cells assessed as reduction in cell viability by MTT assay; format: functional, cell-based
BT-549 [10] = assay: Inhibition of mammosphere formation in human BT549 cells assessed as ratio of C-Myc to beta actin level at 5 uM by Western blot analysis (Rvb= 1); format: functional
MCF7 = assay: Inhibition of mammosphere formation in human MCF7 cells assessed as ratio of KLF4 to beta actin level at 5 uM by Western blot analysis (Rvb= 1); format: functional; procedure, shortened: as §1
BT-549 [11] = assay: Inhibition of mammosphere formation in human BT549 cells assessed as ratio of KLF4 to beta actin level at 5 uM by Western blot analysis (Rvb= 1); format: functional
BT-549 [12] = assay: Induction of apoptosis in nuclear fractions of human BT549 cells assessed as ratio of cleaved PARP to beta-actin level at 5 uM by western blot analysis (reference value: 1); format: functional

Q: How did the Activity (MDA-MB-231 [1]) turn out when `C=C(c1ccc(C(=O)NCCN2CCCC2)cc1)c1cc2c(cc1C)C(C)(C)CCC2(C)C` was run?
A: Active

Q: What about the Ratio (MDA-MB-231 [2]) of the same compound?
A: 1.1

Q: And the Ratio (MDA-MB-231 [3])?
A: 1.7

Q: And the Ratio (MDA-MB-231 [4])?
A: 0.3

Q: What about the Ratio (MCF-10A [5]) of the same compound?
A: 1

Q: And the Activity (MCF-10A [6])?
A: Non-Toxic

Q: What about the Ratio (BT-549 [7]) of the same compound?
A: 2.1

Q: What about the “inhibition (INH)” value (MDA-MB-231 [8]) of the same compound?
A: 90%

Q: And the EC50 (MDA-MB-231 [9])?
A: < 10 µM

Q: What about the Ratio (BT-549 [10]) of the same compound?
A: 0.8

Q: And the Ratio (MCF7)?
A: 0.7

Q: What about the Ratio (BT-549 [11]) of the same compound?
A: 0.8

Q: And the Ratio (BT-549 [12])?
A: 2.5

Source: ChEMBL document CHEMBL4184106, “Discovering alkylamide derivatives of bexarotene as new therapeutic agents against triple-negative breast cancer” (Bioorg Med Chem Lett, 2018)
